Assay results from ChEMBL document CHEMBL4390639, “Design, Synthesis, and Biological Evaluation of Novel Allosteric Protein Disulfide Isomerase Inhibitors” (J Med Chem, 2019).
Blank lines part the entries; values can stand above or below the compound they belong to. The source made the active and inactive calls. The rule behind the calls is not given here.

What was measured:
[1] = target: 72 kDa type IV collagenase (Homo sapiens) (UniProt P08253); assay: Inhibition of MMP2 activity in human U87MG cells at 10 uM […] by gelatin zymographic method; format: cell-based
A 172 [2] = assay: Induction of morphological changes in human A172 cells assessed as membrane blebbing at 11 uM measured after 48 hrs by Giemsa-staining based microscopic analysis; format: functional, cell-based
U-87 MG [3] = assay: Up regulation of HMOX1 gene expression in human U87MG cells at 16 uM incubated for 4 hrs followed by bromouridine addition during last 30 mins of incubation by TRIzol-reagent based Bru-Seq analysis relative to control; format: functional, U-87MG ATCC
In short: (§1)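 U87MG cells exposed to compound or DMSO vehicle for 4 h, with 2 mM bromouridine added for the final 30 min. Total RNA isolated with TRIzol; Bru-labelled nascent RNA captured on anti-BrdU antibody-conjugated magnetic beads and sequenced. Transcript abundance expressed as RPKM relative to DMSO. Experiment performed once.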

U-87 MG [4] = assay: Up regulation of SLC7A11 gene expression in human U87MG cells at 16 uM incubated for 4 hrs followed by bromouridine addition during last 30 mins of incubation by TRIzol-reagent based Bru-Seq analysis relative to control; format: functional, U-87MG ATCC
In short: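 U87MG cells treated 4 h with test compound (10 or 16 μM, as per line) or DMSO; 2 mM bromouridine added for final 30 min. Total RNA isolated with TRIzol, Bru-labelled nascent RNA captured with anti-BrdU antibody magnetic beads and sequenced; transcript abundance (RPKM) compared with DMSO control. Single experiment.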

U-87 MG [5] = assay: Up regulation of HSPH1 gene expression in human U87MG cells at 16 uM incubated for 4 hrs followed by bromouridine addition during last 30 mins of incubation by TRIzol-reagent based Bru-Seq analysis relative to control; format: functional, U-87MG ATCC; in short: as §1
U-87 MG [6] = assay: Down regulation of STRA6 gene expression in human U87MG cells at 16 uM incubated for 4 hrs followed by bromouridine addition during last 30 mins of incubation by TRIzol-reagent based Bru-Seq analysis relative to control; format: functional, U-87MG ATCC; in short: as §1
U-87 MG [7] = assay: Down regulation of H1F0 gene expression in human U87MG cells at 16 uM incubated for 4 hrs followed by bromouridine addition during last 30 mins of incubation by TRIzol-reagent based Bru-Seq analysis relative to control; format: functional, U-87MG ATCC
U-87 MG [8] = assay: Down regulation of RAD51 gene expression in human U87MG cells at 16 uM incubated for 4 hrs followed by bromouridine addition during last 30 mins of incubation by TRIzol-reagent based Bru-Seq analysis; format: functional, cell-based; conditions: U-87MG ATCC
In short: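 Bru-seq in U87MG cells treated at 16 μM for 4 h; 2 mM bromouridine present during the last 30 min. TRIzol total RNA, then anti-BrdU bead capture of labelled RNA and sequencing. Readout is RPKM traces versus DMSO control. Performed once.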

U-87 MG [9] = assay: Down regulation of E2F1 gene expression in human U87MG cells at 16 uM incubated for 4 hrs followed by bromouridine addition during last 30 mins of incubation by TRIzol-reagent based Bru-Seq analysis; format: functional, cell-based; conditions: U-87MG ATCC
A 172 [10] = assay: Induction of morphological changes in human A172 cells assessed as formation of lipid vesicles around nucleus at 17 uM measured after 48 hrs by Giemsa-staining based microscopic analysis; format: functional, cell-based
U-87 MG [11] = assay: Up regulation of HSPA6 gene expression in human U87MG cells at 10 uM incubated for 4 hrs followed by bromouridine addition during last 30 mins of incubation by TRIzol-reagent based Bru-Seq analysis relative to control; format: functional, U-87MG ATCC; in short: as §1
U-87 MG [12] = assay: Up regulation of HSPA1B gene expression in human U87MG cells at 10 uM incubated for 4 hrs followed by bromouridine addition during last 30 mins of incubation by TRIzol-reagent based Bru-Seq analysis relative to control; format: functional, U-87MG ATCC; in short: as §1
U-87 MG [13] = assay: Up regulation of CHAC1 gene expression in human U87MG cells at 10 uM incubated for 4 hrs followed by bromouridine addition during last 30 mins of incubation by TRIzol-reagent based Bru-Seq analysis relative to control; format: functional, U-87MG ATCC; in short: as §1
U-87 MG [14] = assay: Up regulation of MMP1 gene expression in human U87MG cells at 10 uM incubated for 4 hrs followed by bromouridine addition during last 30 mins of incubation by TRIzol-reagent based Bru-Seq analysis relative to control; format: functional, U-87MG ATCC; in short: as §1
U-87 MG [15] = assay: Up regulation of INHBA gene expression in human U87MG cells at 10 uM incubated for 4 hrs followed by bromouridine addition during last 30 mins of incubation by TRIzol-reagent based Bru-Seq analysis relative to control; format: functional, U-87MG ATCC; in short: as §1
U-87 MG [16] = assay: Up regulation of SESN2 gene expression in human U87MG cells at 10 uM incubated for 4 hrs followed by bromouridine addition during last 30 mins of incubation by TRIzol-reagent based Bru-Seq analysis relative to control; format: functional, U-87MG ATCC; in short: as §1
U-87 MG [17] = assay: Up regulation of PSAT1 gene expression in human U87MG cells at 10 uM incubated for 4 hrs followed by bromouridine addition during last 30 mins of incubation by TRIzol-reagent based Bru-Seq analysis relative to control; format: functional, U-87MG ATCC; in short: as §1
U-87 MG [18] = assay: Down regulation of ANKRD36B gene expression in human U87MG cells at 10 uM incubated for 4 hrs followed by bromouridine addition during last 30 mins of incubation by TRIzol-reagent based Bru-Seq analysis relative to control; format: functional, U-87MG ATCC
U-87 MG [19] = assay: Down regulation of KCTD4 gene expression in human U87MG cells at 10 uM incubated for 4 hrs followed by bromouridine addition during last 30 mins of incubation by TRIzol-reagent based Bru-Seq analysis relative to control; format: functional, U-87MG ATCC
U-87 MG [20] = assay: Down regulation of ZNF404 gene expression in human U87MG cells at 10 uM incubated for 4 hrs followed by bromouridine addition during last 30 mins of incubation by TRIzol-reagent based Bru-Seq analysis relative to control; format: functional, U-87MG ATCC; in short: as §1
U-87 MG [21] = assay: Down regulation of CHSY3 gene expression in human U87MG cells at 10 uM incubated for 4 hrs followed by bromouridine addition during last 30 mins of incubation by TRIzol-reagent based Bru-Seq analysis relative to control; format: functional, U-87MG ATCC
U-87 MG [22] = assay: Down regulation of FKBP7 gene expression in human U87MG cells at 10 uM incubated for 4 hrs followed by bromouridine addition during last 30 mins of incubation by TRIzol-reagent based Bru-Seq analysis relative to control; format: functional, U-87MG ATCC
U-87 MG [23] = assay: Down regulation of FPGT gene expression in human U87MG cells at 10 uM incubated for 4 hrs followed by bromouridine addition during last 30 mins of incubation by TRIzol-reagent based Bru-Seq analysis relative to control; format: functional, U-87MG ATCC
U-87 MG [24] = assay: Down regulation of HIST1H2BC gene expression in human U87MG cells at 10 uM incubated for 4 hrs followed by bromouridine addition during last 30 mins of incubation by TRIzol-reagent based Bru-Seq analysis relative to control; format: functional, U-87MG ATCC
U-87 MG [25] = assay: Down regulation of BARD1 gene expression in human U87MG cells at 10 uM incubated for 4 hrs followed by bromouridine addition during last 30 mins of incubation by TRIzol-reagent based Bru-Seq analysis relative to control; format: functional, U-87MG ATCC
U-87 MG [26] = assay: Down regulation of BBS10 gene expression in human U87MG cells at 10 uM incubated for 4 hrs followed by bromouridine addition during last 30 mins of incubation by TRIzol-reagent based Bru-Seq analysis relative to control; format: functional, U-87MG ATCC

Sequence of 72 kDa type IV collagenase (Homo sapiens) (P08253 110-660 limits assumed): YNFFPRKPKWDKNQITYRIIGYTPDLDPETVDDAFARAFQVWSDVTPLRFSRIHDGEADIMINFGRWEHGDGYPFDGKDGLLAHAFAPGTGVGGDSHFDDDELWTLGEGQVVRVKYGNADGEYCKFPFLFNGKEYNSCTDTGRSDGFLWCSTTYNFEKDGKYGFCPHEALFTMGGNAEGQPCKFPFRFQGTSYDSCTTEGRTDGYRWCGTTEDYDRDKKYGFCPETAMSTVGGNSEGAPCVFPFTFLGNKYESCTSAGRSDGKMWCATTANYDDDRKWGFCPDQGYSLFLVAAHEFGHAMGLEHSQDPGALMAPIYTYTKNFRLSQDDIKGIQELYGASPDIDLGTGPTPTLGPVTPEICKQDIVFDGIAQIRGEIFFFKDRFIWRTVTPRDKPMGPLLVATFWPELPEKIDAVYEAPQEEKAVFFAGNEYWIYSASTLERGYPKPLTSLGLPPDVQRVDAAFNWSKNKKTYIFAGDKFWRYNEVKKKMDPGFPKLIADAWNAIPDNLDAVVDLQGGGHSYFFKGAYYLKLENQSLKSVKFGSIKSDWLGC

- inhibition [1]: Active
SMILES: O=C(/C=C/c1ccc(-c2cccnc2)cc1)c1cccc(O)c1

SMILES: CCCCCN(CCCCC)S(=O)(=O)c1ccc(C(=O)/C=C/c2cccc(O)c2)cc1
- Activity (A 172 [2]): Active

SMILES: COC(=O)c1cccc(/C=C/C(=O)c2cccc(O)c2)c1
- fold change (FC) (U-87 MG [3]): 21.6
- fold change (FC) (U-87 MG [4]): 21.2
- fold change (FC) (U-87 MG [5]): 5
- fold change (FC) (U-87 MG [6]): 4
- fold change (FC) (U-87 MG [7]): 2.7
- Activity (U-87 MG [8]): Active
- Activity (U-87 MG [9]): Active

SMILES: N#Cc1cccc(/C=C/C(=O)c2ccc(O)cc2)c1
- Activity (A 172 [10]): Active

SMILES: CCCCCN(CCCCC)S(=O)(=O)c1ccc(C(=O)/C=C/c2cccc(C#N)c2)cc1
- fold change (FC) (U-87 MG [11]): 464.7
- fold change (FC) (U-87 MG [12]): 107.2
- fold change (FC) (U-87 MG [13]): 40.9
- fold change (FC) (U-87 MG [14]): 32.1
- fold change (FC) (U-87 MG [15]): 27
- fold change (FC) (U-87 MG [16]): 26.9
- fold change (FC) (U-87 MG [17]): 11.7
- fold change (FC) (U-87 MG [18]): 2.8
- fold change (FC) (U-87 MG [19]): 2.8
- fold change (FC) (U-87 MG [20]): 2.7
- fold change (FC) (U-87 MG [21]): 2.6
- fold change (FC) (U-87 MG [22]): 2.4
- fold change (FC) (U-87 MG [23]): 2.3
- fold change (FC) (U-87 MG [24]): 2.3
- fold change (FC) (U-87 MG [25]): 2.3
- fold change (FC) (U-87 MG [26]): 2.3
